Test results taken from ChEMBL document CHEMBL1157336, “Bisabolane sesquiterpenes from the roots of Ligularia cymbulifera” (2006).

Assays:
Assay type in all cases: functional
[1] = tested on: Staphylococcus aureus; test: Antibacterial activity against Staphylococcus aureus ATCC 25923 after 24 hrs by broth microdilution assay; conditions: ATCC 25923, 24 h
Summary of the method: (§1)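 Broth microdilution MIC in Mueller-Hinton broth; serial doubling dilutions over 0.0024-1.25 mg/mL. Overnight broth cultures, inoculum adjusted to 2 × 10^6 cfu/mL final per well. Incubated at 37 °C for 24 h. MIC read as the lowest concentration without visible growth (no turbidity). Duplicate wells, repeated twice; levofloxacin as positive control.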

[2] = tested on: Escherichia coli; test: Antibacterial activity against Escherichia coli ATCC 25922 after 24 hrs by broth microdilution assay; conditions: ATCC 25922, 24 h; summary of the method: as §1
[3] = tested on: Staphylococcus aureus; test: Antibacterial activity against methicillin-resistant Staphylococcus aureus isolate after 24 hrs by broth microdilution assay
Summary of the method: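 Clinical MRSA isolate; broth microdilution in Mueller-Hinton broth, twofold serial dilutions over 0.0024-1.25 mg/mL, final inoculum 2 × 10^6 cfu/mL from overnight broth culture; 37 °C, 24 h. MIC taken as lowest concentration without visible turbidity. Duplicate wells, repeated twice; levofloxacin positive control.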

[4] = tested on: Candida albicans; test: Antifungal activity against Candida albicans after 48 hrs by broth microdilution assay
Summary of the method: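 Yeast tested by broth microdilution in Mueller-Hinton broth; samples serially doubled over 0.0024-1.25 mg/mL. Inoculum from overnight broth culture, final 2 × 10^6 cfu/mL per well. Plates held at 30 °C for 48 h. MIC taken as the lowest concentration showing no turbidity. Duplicate, repeated twice; fluconazole positive control.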

Measured: MIC

C=C(C(CC1OC1(C)C)OC(=O)/C(C)=C\C)[C@H]1C[C@H]2O[C@@]2(C)C[C@H]1OC(=O)/C(C)=C\C (some centres not stated)
> 62.5 µg/mL: all assays above

C=C(C(CC(O)C(C)(C)O)OC(=O)/C(C)=C\C)[C@H]1C[C@H]2O[C@@]2(C)[C@@H](O)[C@H]1OC(=O)/C(C)=C\C (some centres not stated)
> 62.5 µg/mL: all assays above

C=C(C(CC(O)C(C)(C)O)OC(=O)/C(C)=C\C)[C@H]1C[C@H]2O[C@@]2(C)C(=O)[C@@H]1OC(=O)/C(C)=C\C (some centres not stated)
> 62.5 µg/mL: all assays above

C=C(C(CC1OC1(C)C)OC(=O)/C(C)=C\C)[C@H]1C[C@H](Cl)[C@@](C)(O)[C@@H](O)[C@H]1OC(=O)/C(C)=C\C (some centres not stated)
> 62.5 µg/mL: all assays above

C=C(C(CC1OC1(C)C)OC(=O)/C(C)=C\C)[C@H]1C[C@H]2O[C@@]2(C)[C@H](OC(=O)/C(C)=C\C)[C@@H]1O (some centres not stated)
> 62.5 µg/mL: all assays above

C=C(C(CC1OC1(C)C)OC(=O)/C(C)=C\C)[C@H]1C[C@H](OC(=O)/C(C)=C\C)[C@@](C)(O)[C@@H](OC(=O)/C(C)=C\C)[C@H]1O (some centres not stated)
> 62.5 µg/mL: all assays above

C=C(C(CC1OC1(C)C)OC(=O)/C(C)=C\C)[C@H]1C[C@@H]2O[C@]2(C)[C@@H](OC(=O)/C(C)=C\C)[C@@H]1O (some centres not stated)
> 62.5 µg/mL: all assays above

C=C(C(CC1OC1(C)C)OC(=O)/C(C)=C\C)[C@H]1C[C@H]2O[C@@]2(C)[C@@H](OC(=O)/C(C)=C\C)[C@H]1OC(=O)/C(C)=C\C (some centres not stated)
> 62.5 µg/mL: all assays above
